In ChEMBL document CHEMBL1146887 (J Med Chem, 2006):
Activity calls are given as the source filed them. The calls are words filed in the database; no cut-off is given here.

These compounds were tested against T1, Delta-type opioid receptor (Homo sapiens, UniProt P41143) (assay: Inverse agonist activity at human cloned delta opioid receptor expressed in CHO cells assessed as […] [35S]GTP-gamma-S binding in presence of 1 uM GDP relative to control).
Type: functional, cell-based
Parameters: scale not given: the % may be the effect or the level left

T1 sequence (P41143 whole entry): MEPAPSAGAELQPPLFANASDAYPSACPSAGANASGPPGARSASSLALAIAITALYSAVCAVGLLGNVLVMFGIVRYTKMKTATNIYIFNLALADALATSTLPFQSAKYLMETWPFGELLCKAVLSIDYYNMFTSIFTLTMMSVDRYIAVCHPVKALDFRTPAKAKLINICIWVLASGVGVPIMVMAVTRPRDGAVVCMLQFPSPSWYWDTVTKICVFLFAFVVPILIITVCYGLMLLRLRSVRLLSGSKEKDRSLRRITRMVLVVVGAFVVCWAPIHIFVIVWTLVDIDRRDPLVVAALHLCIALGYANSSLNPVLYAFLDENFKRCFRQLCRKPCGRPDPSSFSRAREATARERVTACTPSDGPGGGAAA

SMILES | Activity [%]
C[C@H]1CN(CCCc2ccccc2)[C@@H]2C[C@@H](NC(=O)C3(c4ccccc4)CCCCC3)C[C@@]1(c1cccc(O)c1)C2 | 65
C[C@H]1CN(CCCc2ccccc2)[C@@H]2C[C@@H](NC(=O)C(C)(C)c3ccccc3)C[C@@]1(c1cccc(O)c1)C2 | 64
C[C@H]1CN(CCCc2ccccc2)[C@@H]2C[C@@H](NC(=O)C3(c4ccccc4)CCC3)C[C@@]1(c1cccc(O)c1)C2 | 65

Now from value to compound:

Activity [%] | SMILES
72 | C[C@H]1CN(CCCc2ccccc2)[C@@H]2C[C@@H](NC(=O)C3(c4ccc(F)cc4)CCCC3)C[C@@]1(c1cccc(O)c1)C2
69 | C[C@H]1CN(CCCc2ccccc2)[C@@H]2C[C@@H](NC(=O)C3(c4ccc5ccccc5c4)CCCC3)C[C@@]1(c1cccc(O)c1)C2

Each compound was assayed against Mu-type opioid receptor (Homo sapiens) (UniProt P35372) (assay: Antagonist activity at human cloned mu opioid receptor expressed in CHO cells assessed as inhibition of DAMGO-stimulated [35S]GTP-gamma-S binding in presence of 10 uM GDP).
Chain of Mu-type opioid receptor (Homo sapiens) (P35372 whole entry): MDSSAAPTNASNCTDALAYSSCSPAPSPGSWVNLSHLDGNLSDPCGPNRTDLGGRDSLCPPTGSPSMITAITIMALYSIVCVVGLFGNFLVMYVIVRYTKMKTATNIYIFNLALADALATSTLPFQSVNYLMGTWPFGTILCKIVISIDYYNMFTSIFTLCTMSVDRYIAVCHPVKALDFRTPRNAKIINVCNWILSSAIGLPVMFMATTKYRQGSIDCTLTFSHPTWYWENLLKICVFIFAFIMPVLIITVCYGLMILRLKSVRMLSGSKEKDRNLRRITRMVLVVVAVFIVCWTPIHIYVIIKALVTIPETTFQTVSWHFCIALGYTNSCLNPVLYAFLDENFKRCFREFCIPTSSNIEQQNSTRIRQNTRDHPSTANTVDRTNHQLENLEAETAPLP
Type: functional, cell-based
Summary of the method: (§1)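 Membranes of CHO cells expressing cloned human receptor (0.4-0.6 pmol/mg), 20-40 µg protein, with 0.5 nM [³⁵S]GTPγS, 10 µM GDP final, 1% DMSO, in 20 mM Hepes pH 7.4, 100 mM NaCl, 10 mM MgCl₂; 1 h room temperature. Agonist curves (seven concentrations, 0.32-32 000 nM) ± one test concentration (µ 3-300, δ 1-50, κ 50-300 nM). Filtration over GF/B, scintillation counting; Ke as mean ± SE, ≥3 experiments.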

SMILES | Ke [nM]
C[C@H]1CN(CCCc2ccccc2)[C@@H]2C[C@@H](NC(=O)C3(c4ccccc4)CCCCC3)C[C@@]1(c1cccc(O)c1)C2 | 22.8
C[C@H]1CN(CCCc2ccccc2)[C@@H]2C[C@@H](NC(=O)C(C)(C)c3ccccc3)C[C@@]1(c1cccc(O)c1)C2 | 10.3
C[C@H]1CN(CCCc2ccccc2)[C@@H]2C[C@@H](NC(=O)C3(c4ccccc4)CCC3)C[C@@]1(c1cccc(O)c1)C2 | 10.6

More lines, now with the values ahead:

Ke [nM] | SMILES
9.1 | C[C@H]1CN(CCCc2ccccc2)[C@@H]2C[C@@H](NC(=O)C3(c4ccc(F)cc4)CCCC3)C[C@@]1(c1cccc(O)c1)C2
35 | C[C@H]1CN(CCCc2ccccc2)[C@@H]2C[C@@H](NC(=O)C3(c4ccc5ccccc5c4)CCCC3)C[C@@]1(c1cccc(O)c1)C2

What follows are compounds tested against T1, Delta-type opioid receptor (assay: Antagonist activity at human cloned delta opioid receptor expressed in CHO cells assessed as inhibition of DPDPE-stimulated [35S]GTP-gamma-S binding in presence of 10 uM GDP).
Type: functional, cell-based
Summary of the method: as §1

SMILES | Ke [nM]
C[C@H]1CN(CCCc2ccccc2)[C@@H]2C[C@@H](NC(=O)C3(c4ccccc4)CCCCC3)C[C@@]1(c1cccc(O)c1)C2 | 0.34
C[C@H]1CN(CCCc2ccccc2)[C@@H]2C[C@@H](NC(=O)C(C)(C)c3ccccc3)C[C@@]1(c1cccc(O)c1)C2 | 0.1
C[C@H]1CN(CCCc2ccccc2)[C@@H]2C[C@@H](NC(=O)C3(c4ccccc4)CCC3)C[C@@]1(c1cccc(O)c1)C2 | 0.17

Results, then the compound that gave them:

Ke [nM] | SMILES
0.26 | C[C@H]1CN(CCCc2ccccc2)[C@@H]2C[C@@H](NC(=O)C3(c4ccc(F)cc4)CCCC3)C[C@@]1(c1cccc(O)c1)C2
0.75 | C[C@H]1CN(CCCc2ccccc2)[C@@H]2C[C@@H](NC(=O)C3(c4ccc5ccccc5c4)CCCC3)C[C@@]1(c1cccc(O)c1)C2

What follows are compounds tested against Kappa-type opioid receptor (Homo sapiens) (UniProt P41145) (assay: Antagonist activity at human cloned kappa opioid receptor expressed in CHO cells assessed as inhibition of U69593-stimulated [35S]GTPgammaS binding in presence of 10 uM GDP).
Chain of Kappa-type opioid receptor (Homo sapiens) (P41145 whole entry): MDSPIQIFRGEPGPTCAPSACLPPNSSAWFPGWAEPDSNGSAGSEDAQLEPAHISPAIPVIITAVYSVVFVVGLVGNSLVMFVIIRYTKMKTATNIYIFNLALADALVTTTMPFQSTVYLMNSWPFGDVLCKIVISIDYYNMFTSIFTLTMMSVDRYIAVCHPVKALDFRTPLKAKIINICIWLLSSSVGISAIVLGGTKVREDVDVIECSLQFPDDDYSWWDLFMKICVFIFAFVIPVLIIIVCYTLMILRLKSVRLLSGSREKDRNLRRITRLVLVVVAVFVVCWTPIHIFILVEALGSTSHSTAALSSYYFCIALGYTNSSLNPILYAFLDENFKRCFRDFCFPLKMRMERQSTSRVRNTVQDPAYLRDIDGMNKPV
Type: functional, cell-based
Summary of the method: as §1

SMILES | Ke [nM]
C[C@H]1CN(CCCc2ccccc2)[C@@H]2C[C@@H](NC(=O)C3(c4ccccc4)CCCCC3)C[C@@]1(c1cccc(O)c1)C2 | 10.2
C[C@H]1CN(CCCc2ccccc2)[C@@H]2C[C@@H](NC(=O)C(C)(C)c3ccccc3)C[C@@]1(c1cccc(O)c1)C2 | 13.2
C[C@H]1CN(CCCc2ccccc2)[C@@H]2C[C@@H](NC(=O)C3(c4ccccc4)CCC3)C[C@@]1(c1cccc(O)c1)C2 | 16

Continued, values first:

Ke [nM] | SMILES
4.5 | C[C@H]1CN(CCCc2ccccc2)[C@@H]2C[C@@H](NC(=O)C3(c4ccc(F)cc4)CCCC3)C[C@@]1(c1cccc(O)c1)C2
56.1 | C[C@H]1CN(CCCc2ccccc2)[C@@H]2C[C@@H](NC(=O)C3(c4ccc5ccccc5c4)CCCC3)C[C@@]1(c1cccc(O)c1)C2

What follows are compounds tested against Opioid receptors; mu & delta (Homo sapiens) (UniProt P41143+P35372) (assay: Selectivity for human cloned delta opioid receptor over mu opioid receptor).
Chain of Opioid receptors; mu & delta (Homo sapiens) (P35372 whole entry, looked up): as the sequence (P35372 whole entry) above
Chain of Opioid receptors; mu & delta (Homo sapiens) (P41143 whole entry, looked up): as the sequence (P41143 whole entry) above
Type: protein assay
Summary of the method: (§2)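 Ratios of Ke values from [³⁵S]GTPγS antagonism assays at cloned human µ, δ and κ receptors in CHO membranes, each run with 10 µM GDP final against DAMGO, DPDPE or U69593 agonist curves.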

SMILES | Ratio Ke
C[C@H]1CN(CCCc2ccccc2)[C@@H]2C[C@@H](NC(=O)C3(c4ccccc4)CCCCC3)C[C@@]1(c1cccc(O)c1)C2 | 67
C[C@H]1CN(CCCc2ccccc2)[C@@H]2C[C@@H](NC(=O)C(C)(C)c3ccccc3)C[C@@]1(c1cccc(O)c1)C2 | 103
C[C@H]1CN(CCCc2ccccc2)[C@@H]2C[C@@H](NC(=O)C3(c4ccccc4)CCC3)C[C@@]1(c1cccc(O)c1)C2 | 62

Continued, values first:

Ratio Ke | SMILES
35 | C[C@H]1CN(CCCc2ccccc2)[C@@H]2C[C@@H](NC(=O)C3(c4ccc(F)cc4)CCCC3)C[C@@]1(c1cccc(O)c1)C2
47 | C[C@H]1CN(CCCc2ccccc2)[C@@H]2C[C@@H](NC(=O)C3(c4ccc5ccccc5c4)CCCC3)C[C@@]1(c1cccc(O)c1)C2

The compounds below were run against Opioid receptors; delta & kappa (Homo sapiens) (UniProt P41145+P41143) (assay: Selectivity for human cloned delta opioid receptor over kappa opioid receptor).
Chain of Opioid receptors; delta & kappa (Homo sapiens) (P41143 whole entry, looked up): as the sequence (P41143 whole entry) above
Chain of Opioid receptors; delta & kappa (Homo sapiens) (P41145 whole entry, looked up): as the sequence (P41145 whole entry) above
Type: protein assay
Summary of the method: as §2

SMILES | Ratio Ke
C[C@H]1CN(CCCc2ccccc2)[C@@H]2C[C@@H](NC(=O)C3(c4ccccc4)CCCCC3)C[C@@]1(c1cccc(O)c1)C2 | 30
C[C@H]1CN(CCCc2ccccc2)[C@@H]2C[C@@H](NC(=O)C(C)(C)c3ccccc3)C[C@@]1(c1cccc(O)c1)C2 | 132
C[C@H]1CN(CCCc2ccccc2)[C@@H]2C[C@@H](NC(=O)C3(c4ccccc4)CCC3)C[C@@]1(c1cccc(O)c1)C2 | 94

Further lines, results first:

Ratio Ke | SMILES
17 | C[C@H]1CN(CCCc2ccccc2)[C@@H]2C[C@@H](NC(=O)C3(c4ccc(F)cc4)CCCC3)C[C@@]1(c1cccc(O)c1)C2
75 | C[C@H]1CN(CCCc2ccccc2)[C@@H]2C[C@@H](NC(=O)C3(c4ccc5ccccc5c4)CCCC3)C[C@@]1(c1cccc(O)c1)C2

Each compound was assayed against T1, Delta-type opioid receptor (assay: Agonist activity at delta opioid receptor at 31.6 uM).
Type: functional

SMILES | Activity
C[C@H]1CN(CCCc2ccccc2)[C@@H]2C[C@@H](NC(=O)C3(c4ccccc4)CCCCC3)C[C@@]1(c1cccc(O)c1)C2 | inactive
C[C@H]1CN(CCCc2ccccc2)[C@@H]2C[C@@H](NC(=O)C(C)(C)c3ccccc3)C[C@@]1(c1cccc(O)c1)C2 | inactive
C[C@H]1CN(CCCc2ccccc2)[C@@H]2C[C@@H](NC(=O)C3(c4ccccc4)CCC3)C[C@@]1(c1cccc(O)c1)C2 | inactive

The next lines start with the values.

Activity | SMILES
inactive | C[C@H]1CN(CCCc2ccccc2)[C@@H]2C[C@@H](NC(=O)C3(c4ccc(F)cc4)CCCC3)C[C@@]1(c1cccc(O)c1)C2
inactive | C[C@H]1CN(CCCc2ccccc2)[C@@H]2C[C@@H](NC(=O)C3(c4ccc5ccccc5c4)CCCC3)C[C@@]1(c1cccc(O)c1)C2

The compounds below were run against Mu-type opioid receptor (Homo sapiens) (UniProt P35372) (assay: Intrinsic activity at mu opioid receptor in presence of 1 uM GDP).
Type: functional

SMILES | Activity
C[C@H]1CN(CCCc2ccccc2)[C@@H]2C[C@@H](NC(=O)C3(c4ccccc4)CCCCC3)C[C@@]1(c1cccc(O)c1)C2 | inactive
C[C@H]1CN(CCCc2ccccc2)[C@@H]2C[C@@H](NC(=O)C(C)(C)c3ccccc3)C[C@@]1(c1cccc(O)c1)C2 | inactive
C[C@H]1CN(CCCc2ccccc2)[C@@H]2C[C@@H](NC(=O)C3(c4ccccc4)CCC3)C[C@@]1(c1cccc(O)c1)C2 | inactive

Further lines, results first:

Activity | SMILES
inactive | C[C@H]1CN(CCCc2ccccc2)[C@@H]2C[C@@H](NC(=O)C3(c4ccc(F)cc4)CCCC3)C[C@@]1(c1cccc(O)c1)C2
inactive | C[C@H]1CN(CCCc2ccccc2)[C@@H]2C[C@@H](NC(=O)C3(c4ccc5ccccc5c4)CCCC3)C[C@@]1(c1cccc(O)c1)C2

The compounds below were run against Kappa-type opioid receptor (Homo sapiens) (UniProt P41145) (assay: Intrinsic activity at kappa opioid receptor in presence of 1 uM GDP).
Type: functional

SMILES | Activity
C[C@H]1CN(CCCc2ccccc2)[C@@H]2C[C@@H](NC(=O)C3(c4ccccc4)CCCCC3)C[C@@]1(c1cccc(O)c1)C2 | inactive
C[C@H]1CN(CCCc2ccccc2)[C@@H]2C[C@@H](NC(=O)C(C)(C)c3ccccc3)C[C@@]1(c1cccc(O)c1)C2 | inactive
C[C@H]1CN(CCCc2ccccc2)[C@@H]2C[C@@H](NC(=O)C3(c4ccccc4)CCC3)C[C@@]1(c1cccc(O)c1)C2 | inactive

Now from value to compound:

Activity | SMILES
inactive | C[C@H]1CN(CCCc2ccccc2)[C@@H]2C[C@@H](NC(=O)C3(c4ccc(F)cc4)CCCC3)C[C@@]1(c1cccc(O)c1)C2
inactive | C[C@H]1CN(CCCc2ccccc2)[C@@H]2C[C@@H](NC(=O)C3(c4ccc5ccccc5c4)CCCC3)C[C@@]1(c1cccc(O)c1)C2

These compounds were tested against T1, Delta-type opioid receptor (assay: Inverse agonist activity at human cloned delta opioid receptor expressed in CHO cells assessed as […] [35S]GTP-gamma-S binding in presence of 1 uM GDP).
Type: functional, cell-based

SMILES | IC50 [nM]
C[C@H]1CN(CCCc2ccccc2)[C@@H]2C[C@@H](NC(=O)C3(c4ccccc4)CCCCC3)C[C@@]1(c1cccc(O)c1)C2 | 0.68
C[C@H]1CN(CCCc2ccccc2)[C@@H]2C[C@@H](NC(=O)C(C)(C)c3ccccc3)C[C@@]1(c1cccc(O)c1)C2 | 0.4
C[C@H]1CN(CCCc2ccccc2)[C@@H]2C[C@@H](NC(=O)C3(c4ccccc4)CCC3)C[C@@]1(c1cccc(O)c1)C2 | 0.42

Second part, the compound after the results:

IC50 [nM] | SMILES
0.45 | C[C@H]1CN(CCCc2ccccc2)[C@@H]2C[C@@H](NC(=O)C3(c4ccc(F)cc4)CCCC3)C[C@@]1(c1cccc(O)c1)C2
7.7 | C[C@H]1CN(CCCc2ccccc2)[C@@H]2C[C@@H](NC(=O)C3(c4ccc5ccccc5c4)CCCC3)C[C@@]1(c1cccc(O)c1)C2
